Common to all, as to assay: PAD isozyme probe labeling blockade – biochemical, fluorescence, gel-based ABPP, HTS hits, orthogonal assay for PAD4 inhibitor project, late-stage follow-up (AID 588487)
The target in assay [1] is Protein-arginine deiminase type-4 (Homo sapiens) (UniProt Q9UM07). The conditions noted are these: recombinant PAD1-4, gel-based ABPP, RFA probe fluorescence; PAD4; at 10 µM; stronger effect = higher value. The method, boiled down: (§1)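 Material: recombinant PAD1, PAD2, PAD3 or PAD4; Quantity: PAD enzyme 10 µM; Also added: RFA fluorescent probe at 1 µM; Dosing: one 10 µM dose per compound; Timing: 15 min compound pre-incubation plus 30 min probe step, 37 °C; Detection: in-gel fluorescence scan of probe-labeled PAD band after SDS-PAGE.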
Chain of Protein-arginine deiminase type-4 (Homo sapiens) (Q9UM07 whole entry, looked up): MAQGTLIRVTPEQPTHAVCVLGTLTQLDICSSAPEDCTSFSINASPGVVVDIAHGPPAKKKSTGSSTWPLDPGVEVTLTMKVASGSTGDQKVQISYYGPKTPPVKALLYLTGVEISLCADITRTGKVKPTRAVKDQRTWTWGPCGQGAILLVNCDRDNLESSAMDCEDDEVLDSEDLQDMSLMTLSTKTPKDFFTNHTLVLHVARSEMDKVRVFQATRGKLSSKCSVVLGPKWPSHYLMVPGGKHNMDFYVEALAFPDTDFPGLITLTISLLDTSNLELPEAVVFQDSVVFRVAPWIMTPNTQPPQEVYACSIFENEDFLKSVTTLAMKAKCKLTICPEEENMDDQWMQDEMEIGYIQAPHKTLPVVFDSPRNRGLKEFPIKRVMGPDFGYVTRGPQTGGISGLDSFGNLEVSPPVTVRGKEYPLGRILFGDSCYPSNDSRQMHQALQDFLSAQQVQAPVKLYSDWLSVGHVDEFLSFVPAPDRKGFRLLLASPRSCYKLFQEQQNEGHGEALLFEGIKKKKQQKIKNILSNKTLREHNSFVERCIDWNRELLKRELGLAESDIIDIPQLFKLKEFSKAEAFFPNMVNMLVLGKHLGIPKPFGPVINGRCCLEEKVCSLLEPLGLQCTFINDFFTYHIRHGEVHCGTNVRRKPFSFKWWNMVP

For assay [2], the target named is Protein-arginine deiminase type-2 (Homo sapiens) (UniProt Q9Y2J8). The conditions noted are these: recombinant PAD1-4, gel-based ABPP, RFA probe fluorescence; PAD2; at 10 µM; stronger effect = higher value. The gist of the method: as §1
Chain of Protein-arginine deiminase type-2 (Homo sapiens) (Q9Y2J8 whole entry, looked up): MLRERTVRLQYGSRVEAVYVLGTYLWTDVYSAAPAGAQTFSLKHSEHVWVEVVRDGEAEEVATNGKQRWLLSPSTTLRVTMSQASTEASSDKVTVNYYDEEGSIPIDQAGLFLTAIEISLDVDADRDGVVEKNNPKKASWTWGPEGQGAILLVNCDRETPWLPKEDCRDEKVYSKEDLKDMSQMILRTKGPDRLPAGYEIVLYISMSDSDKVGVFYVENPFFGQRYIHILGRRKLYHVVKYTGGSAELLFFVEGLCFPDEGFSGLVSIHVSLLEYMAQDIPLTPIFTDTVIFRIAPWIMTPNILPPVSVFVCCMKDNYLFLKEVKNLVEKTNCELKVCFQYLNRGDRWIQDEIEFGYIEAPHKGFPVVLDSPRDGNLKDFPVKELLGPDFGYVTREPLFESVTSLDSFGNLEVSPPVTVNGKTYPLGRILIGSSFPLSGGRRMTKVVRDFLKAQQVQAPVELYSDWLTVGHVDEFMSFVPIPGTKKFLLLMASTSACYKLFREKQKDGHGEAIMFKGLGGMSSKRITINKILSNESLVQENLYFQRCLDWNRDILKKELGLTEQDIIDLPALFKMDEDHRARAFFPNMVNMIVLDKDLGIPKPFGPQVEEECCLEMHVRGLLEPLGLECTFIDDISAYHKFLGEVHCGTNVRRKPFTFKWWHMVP
Assay [3] deals with Protein-arginine deiminase type-1 (Homo sapiens) (UniProt Q9ULC6). The conditions noted are these: recombinant PAD1-4, gel-based ABPP, RFA probe fluorescence; PAD1; at 10 µM; stronger effect = higher value. The gist of the method:
as §1

In assay [4] the target is Protein-arginine deiminase type-3 (Homo sapiens) (UniProt Q9ULW8). The conditions noted are these: recombinant PAD1-4, gel-based ABPP, RFA probe fluorescence; PAD3; at 10 µM; stronger effect = higher value. The method, boiled down:
as §1

Active and inactive are the calls of the source.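 Rule for the calls: active = inhibition of at least 50% against any of four protein arginine deiminase enzymes; inactive = the rest.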

Chain of Protein-arginine deiminase type-3 (Homo sapiens) (Q9ULW8 whole entry, looked up): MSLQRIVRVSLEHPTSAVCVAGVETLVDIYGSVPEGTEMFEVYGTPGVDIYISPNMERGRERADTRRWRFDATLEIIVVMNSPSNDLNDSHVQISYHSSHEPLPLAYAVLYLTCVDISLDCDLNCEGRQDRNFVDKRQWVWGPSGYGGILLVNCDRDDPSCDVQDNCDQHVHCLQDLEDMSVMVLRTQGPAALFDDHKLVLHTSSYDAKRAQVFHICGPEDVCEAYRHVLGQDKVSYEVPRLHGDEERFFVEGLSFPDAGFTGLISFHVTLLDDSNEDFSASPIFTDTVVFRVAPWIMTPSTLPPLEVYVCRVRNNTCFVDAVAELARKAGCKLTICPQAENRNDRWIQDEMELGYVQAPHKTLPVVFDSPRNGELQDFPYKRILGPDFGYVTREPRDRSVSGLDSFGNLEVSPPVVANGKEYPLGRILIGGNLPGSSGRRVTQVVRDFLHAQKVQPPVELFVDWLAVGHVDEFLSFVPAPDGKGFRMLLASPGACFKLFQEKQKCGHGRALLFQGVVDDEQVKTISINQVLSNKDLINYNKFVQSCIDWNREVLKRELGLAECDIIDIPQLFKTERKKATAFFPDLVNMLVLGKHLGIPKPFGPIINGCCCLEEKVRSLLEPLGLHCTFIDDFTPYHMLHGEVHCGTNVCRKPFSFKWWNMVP
Chain of Protein-arginine deiminase type-1 (Homo sapiens) (Q9ULC6 whole entry, looked up): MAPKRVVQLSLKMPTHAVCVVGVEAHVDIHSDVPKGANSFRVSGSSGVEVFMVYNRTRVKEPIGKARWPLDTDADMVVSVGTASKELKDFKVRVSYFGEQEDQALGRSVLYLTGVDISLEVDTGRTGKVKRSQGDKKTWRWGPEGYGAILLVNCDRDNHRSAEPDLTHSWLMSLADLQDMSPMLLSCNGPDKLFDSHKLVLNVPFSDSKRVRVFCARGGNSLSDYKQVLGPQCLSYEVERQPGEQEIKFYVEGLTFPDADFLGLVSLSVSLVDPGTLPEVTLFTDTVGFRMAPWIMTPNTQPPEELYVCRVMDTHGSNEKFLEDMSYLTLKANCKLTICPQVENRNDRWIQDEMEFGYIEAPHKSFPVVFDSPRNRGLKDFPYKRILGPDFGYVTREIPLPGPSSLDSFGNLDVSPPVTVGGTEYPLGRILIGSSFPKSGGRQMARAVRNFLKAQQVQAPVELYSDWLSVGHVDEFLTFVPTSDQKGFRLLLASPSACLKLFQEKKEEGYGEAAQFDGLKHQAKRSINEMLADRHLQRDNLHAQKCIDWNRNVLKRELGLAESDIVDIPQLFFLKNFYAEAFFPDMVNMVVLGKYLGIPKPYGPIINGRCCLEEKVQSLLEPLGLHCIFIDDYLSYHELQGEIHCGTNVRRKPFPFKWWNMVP

As to `O=c1cc(-c2ccc(Cl)c(Cl)c2)[nH][nH]1`, the inhibition – broadly, the drop in the measured response relative to a control, in per cent – in assay [1] was 42% (inactive); in assay [2], 51%; in assay [3] it was 27% (inactive); in assay [4], 41% (inactive).
As for `Cc1nonc1OC(C)CNc1ccc([N+](=O)[O-])cc1` (centres undefined), the inhibition was 22% (inactive) in assay [1], 38% (inactive) in assay [2], 46% (inactive) in assay [3] and 38% (inactive) in assay [4].
Consider `Cc1cc2ncn(-c3ncccc3[N+](=O)[O-])c2cc1C`, for which the inhibition in assay [1] is 29% (inactive); in assay [2], 25% (inactive); in assay [3], 46% (inactive); in assay [4] it was -25% (inactive).
In the same order, the values of `O=c1cc(-c2ccc(Br)cc2)[nH][nH]1` are 51%, -6% (inactive), 6% (inactive) and 20% (inactive).
Taken in the same sequence, the figures for `N#CCCN(C(=O)Cn1nc(C(=O)O)c2ccccc2c1=O)c1ccccc1` were -23% (inactive), 21% (inactive), 53% and 29% (inactive).
In the same order, the values of `Cc1ccc(-c2nc3sc(C#N)c(N)n3c(=O)c2C#N)cc1` are 38% (inactive), 16% (inactive), 32% (inactive) and 31% (inactive).
As to `Cc1cc(-c2nnc(SCC(=O)Nc3ccc(F)c(F)c3)n2N)n[nH]1`, the inhibition in assay [1] was 51%; in assay [2], 62%; in assay [3] it was 43% (inactive); in assay [4], -20% (inactive).
Taken in the same sequence, the figures for `Cn1c(=O)c2c(ncn2CC(=O)Nc2nc(-c3ccccc3Cl)cs2)n(C)c1=O` were 80%, 25% (inactive), 0% (inactive) and -19% (inactive).
Take `c1ccc(CCn2c3ccccc3c3nnc(SCc4ccc5nonc5c4)nc32)cc1`: the inhibition was 31% (inactive) in assay [1], 14% (inactive) in assay [2], 18% (inactive) in assay [3] and 21% (inactive) in assay [4].
As for `O=C(NC1CCCCC1)C(c1cccs1)N(CCCN1CCOCC1)C(=O)c1ccc(-c2ccccc2)[nH]1` (centres undefined), the inhibition is 59% in assay [1], -27% (inactive) in assay [2], -42% (inactive) in assay [3] and 15% (inactive) in assay [4].
In the same order, the values of `CC(NC(=O)Nc1ccc(O)cc1)(C(F)(F)F)C(F)(F)F` are 60%, 31% (inactive), 29% (inactive) and -29% (inactive).
Taken in the same sequence, the figures for `COc1ccc(CCNC(=O)c2c[nH]c3ccc(F)cc3c2=O)cc1OC` were 33% (inactive), 35% (inactive), -15% (inactive) and 23% (inactive).
In the case of `O=c1cc(-c2cccc([N+](=O)[O-])c2)[nH][nH]1`, the inhibition is 29% (inactive) in assay [1], 18% (inactive) in assay [2], 24% (inactive) in assay [3] and 5% (inactive) in assay [4].
Turning to `O=C(O)CCC(=O)Nc1ccc(SSc2ccc(NC(=O)CCC(=O)O)cc2)cc1`, the inhibition is 45% (inactive) in assay [1], 40% (inactive) in assay [2], 35% (inactive) in assay [3] and 34% (inactive) in assay [4].
In the same order, the values of `O=C(O)CCC(=O)c1ccc(-c2ccccc2)cc1` are -51% (inactive), -45% (inactive), 16% (inactive) and 24% (inactive).
Taken in the same sequence, the figures for `O=C(COc1ccccc1F)N1CCN(S(=O)(=O)/C=C/c2ccccc2)CC1` were 42% (inactive), 25% (inactive), -10% (inactive) and 3% (inactive).
In the same order, the values of `Cn1c(SCC(=O)N/N=C/C=C/c2ccco2)nc2ccccc21` are 38% (inactive), 41% (inactive), 14% (inactive) and -13% (inactive).
For the compound `CCOC(=O)N1CCC(c2cc(=O)n(-c3ccccc3)[nH]2)CC1`, the inhibition is 30% (inactive) in assay [1], 14% (inactive) in assay [2], 43% (inactive) in assay [3] and 32% (inactive) in assay [4].
Regarding `Cc1cc(N(C)NC(=S)Nc2ccccc2)nc(C)n1`, the inhibition in assay [1] is 5% (inactive); in assay [2], 58%; in assay [3], 32% (inactive); in assay [4], 38% (inactive).
Taken in the same sequence, the figures for `COc1cccc(/C=C2/CN(C)CC3=C2OC(N)=C(C#N)C3c2cccc(OC)c2)c1` (centres undefined) were -5% (inactive), 92%, -47% (inactive) and 48% (inactive).
Turning to `O=C(O)c1[nH]c2ccccc2c1-c1ccccc1`, the inhibition in assay [1] was 40% (inactive); in assay [2] it was 14% (inactive); in assay [3] it was 17% (inactive); in assay [4], 10% (inactive).
With `CC(=O)N(Cc1cc(=O)[nH]c2ccccc12)c1cccc(C)c1`, the inhibition was -7% (inactive) in assay [1], 19% (inactive) in assay [2], 58% in assay [3] and 39% (inactive) in assay [4].
Taken in the same sequence, the figures for `CCN(Cc1ccc2c(c1)OCCO2)C(=O)CSc1nc(C)nc2sc(C)c(C)c12` were -38% (inactive), 24% (inactive), 43% (inactive) and 24% (inactive).
In the same order, the values of `COc1ccc(/C=C2/C(=O)N(c3ccccc3)N=C2C)cc1` are 35% (inactive), 47% (inactive), 20% (inactive) and 35% (inactive).
For `CCOc1nc(Nc2ccc(OC)cc2OC)nc(OCC)n1`, the inhibition in assay [1] is 20% (inactive); in assay [2], 62%; in assay [3] it was 37% (inactive); in assay [4], 46% (inactive).
In the same order, the values of `COCc1cc(C)nc(SCC(=O)Nc2ccc3c(c2)n(C)c(=O)n3C)c1C#N` are 38% (inactive), 31% (inactive), 15% (inactive) and -43% (inactive).
In the same order, the values of `COc1ccc(-c2nc(C(=O)NCCCN3CCOCC3)cc3c2[nH]c2ccccc23)cc1OC` are 10% (inactive), 18% (inactive), 30% (inactive) and -12% (inactive).
In the same order, the values of `COc1cccc(NC(=O)C2c3cc(OC)c(OC)cc3C(=O)N(C)C2c2cccnc2)c1` (centres undefined) are 61%, 22% (inactive), 15% (inactive) and 26% (inactive).
For the compound `CN(C)C(CNC(=O)c1cc2ccccc2o1)c1ccco1` (centres undefined), the inhibition in assay [1] is 24% (inactive); in assay [2] it was 46% (inactive); in assay [3] it was 11% (inactive); in assay [4], 35% (inactive).
Taken in the same sequence, the figures for `Cc1ccc(CNC(=O)c2ccc(C)c(S(=O)(=O)N3CCCCC3)c2)cc1` were 19% (inactive), 67%, 21% (inactive) and 31% (inactive).
`Cn1c(N)c(C(=O)COC(=O)COc2ccc(Br)cc2)c(=O)n(C)c1=O`: the inhibition in assay [1] was 20% (inactive); in assay [2], 51%; in assay [3] it was 16% (inactive); in assay [4], 19% (inactive).
`N#CCCn1[nH]c(-c2ccccc2)cc1=O`: the inhibition in assay [1] was 32% (inactive); in assay [2], 29% (inactive); in assay [3], 47% (inactive); in assay [4] it was 3% (inactive).
Taken in the same sequence, the figures for `COc1ccc(/C=N/Nc2nncn2N)cc1Br` were 55%, 44% (inactive), 30% (inactive) and -24% (inactive).
In the same order, the values of `Cc1ccc(C2=NN=C(NC(=O)CSc3nncn3C)SC2)cc1` are 26% (inactive), 1% (inactive), 16% (inactive) and 32% (inactive).
In the case of `O=C1CC(c2cccnc2)=NN1c1ccccc1`, the inhibition in assay [1] was 4% (inactive); in assay [2], 34% (inactive); in assay [3] it was 37% (inactive); in assay [4], 34% (inactive).
For the compound `COc1ccc(S(=O)(=O)Nc2ccccc2C)cc1`, the inhibition was 57% in assay [1], 57% in assay [2], 23% (inactive) in assay [3] and -13% (inactive) in assay [4].

Source of the values: PubChem BioAssay AID588487 (The Scripps Research Institute Molecular Screening Center, 2011).
